ChEMBL document CHEMBL2146382, “Cytotoxic and antineoplastic activity of timosaponin A-III for human colon cancer cells” (J Nat Prod, 2011)
Activity calls are given as the source filed them. No cut-off for these calls is given here.

How the values were obtained:
HCT-15 [1] = experiment: Induction of apoptosis in human HCT15 cells assessed as PARP cleavage at 20 uM after 12 to 24 hrs by Western blot analysis; type: functional, cell-based
Procedure, shortened: (§1)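 HCT-15 cells in RPMI/10% FBS exposed to test compound at various concentrations; lysates quantified by BCA, 30–50 μg protein run on 10% SDS-PAGE, transferred to PVDF, blocked 1 h in 5% milk/PBST, primary antibodies overnight at 4 °C, HRP anti-mouse IgG 1:1500 for 3 h at room temperature, ECL detection.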

HCT-15 [2] = experiment: Cytotoxicity against human HCT15 cells assessed as morphological changes with distinct rounded shapes and detachment after 12 to 24 hrs by phase-contrast microscopy; type: functional, cell-based
Procedure, shortened: (§2)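 HCT-15 cells treated with 0–20 μM for 12 and 24 h, vehicle-treated controls; morphology examined and photographed under phase-contrast microscope.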

HCT-15 [3] = experiment: Cell cycle arrest at G0/G1 phase in human HCT15 cells assessed as decrease in c-Myc expression at 5 to 20 uM after 24 hrs by Western blot analysis; type: functional, cell-based; procedure, shortened: as §1
HCT-15 [4] = experiment: Cell cycle arrest in human HCT15 cells assessed as increase in cyclin D1 expression up to 10 uM after 12 to 24 hrs by Western blot analysis; type: functional, cell-based; procedure, shortened: as §1
HCT-15 [5] = experiment: Induction of apoptosis in human HCT15 cells assessed as increase in caspase-9 expression after 12 to 24 hrs by Western blot analysis; type: functional, cell-based
Procedure, shortened: (§3)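 HCT-15 cells (RPMI, 10% heat-inactivated FBS, antibiotics-antimycotics, 37 C, 5% CO2) exposed to compound. Cells lysed, protein measured by BCA, 30-50 μg per lane resolved on 10% SDS-PAGE and electroblotted to PVDF. Membranes blocked 1 h in 5% nonfat milk/PBST, probed with primary antibodies overnight at 4 C, then HRP anti-mouse IgG 1:1500 for 3 h at room temperature. Detection by ECL; β-actin antibody available.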

SW-620 = experiment: Growth inhibition of human SW620 cells; type: functional, cell-based
Procedure, shortened: (§4)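 SRB assay: cells at 5 × 10^4 cells/mL were exposed to a concentration series for 3 days, fixed with 10% TCA and stained with sulforhodamine B. Survival was expressed as % of solvent-treated control and IC50 taken by nonlinear regression of % survival versus concentration. Media held 10% heat-inactivated FBS plus antibiotics: RPMI (HCT-15, HCT 116, HT-29), RPMI with 25 mM HEPES (SW480, SW620), DMEM (MRC-5, Hs68). Cultures were kept at 37 C, 5% CO2.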

HCT-15 [6] = experiment: Cytotoxicity against human HCT15 cells assessed as dead cells up to 20 uM after 12 to 24 hrs by phase contrast microscopy; type: functional, cell-based; procedure, shortened: as §2
HCT-15 [7] = experiment: Cell cycle arrest in human HCT15 cells up to 10 uM after 12 hrs by propidium-iodide staining by flow-cytometry; type: functional, cell-based
HCT-15 [8] = experiment: Cell cycle arrest at G0/G1 phase in human HCT15 cells assessed as decrease in CDK4 expression at 5 to 20 uM after 12 to 24 hrs by Western blot analysis; type: functional, cell-based; procedure, shortened: as §1
HCT-15 [9] = experiment: Cell cycle arrest in human HCT15 cells assessed as accumulation at G0/G1 phase at 10 uM after 24 hrs using propidium-iodide staining by flow-cytometry (reference value: 37.0 %); type: functional
HCT-15 [10] = experiment: Cell cycle arrest in human HCT15 cells assessed as accumulation at S phase at 20 uM after 24 hrs using propidium-iodide staining by flow-cytometry (reference value: 34.1 %); type: functional
HCT-15 [11] = experiment: Cell cycle arrest in human HCT15 cells assessed as accumulation at S phase at 20 uM after 12 hrs using propidium-iodide staining by flow-cytometry (reference value: 34.7 %); type: functional
HCT-15 [12] = experiment: Cell cycle arrest in human HCT15 cells assessed as accumulation at G0/G1 phase at 5 uM after 12 hrs using propidium-iodide staining by flow-cytometry (reference value: 44.4 %); type: functional
HCT-15 [13] = experiment: Antineoplastic activity against human HCT15 cells xenografted in nude BALB/c mouse assessed as tumor growth inhibition at 2 to 5 mg/kg, ip 3 times a week for 4 weeks; type: functional, organism-based
Procedure, shortened: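 HCT-15 cells (2 × 10^6 in 200 μL medium) implanted subcutaneously in flanks of BALB/c-nu (nu/nu) mice; dosing began at ca. 80 mm3 tumours; groups of five, randomized. 2 or 5 mg/kg given ip three times weekly in ethanol–cremophor–H2O (0.5:0.5:99), vehicle controls; caliper volume (3.14·L·W·H/6) three times weekly for 30 days; Ki-67 immunohistochemistry on tumour sections (1:250, 4 °C overnight, DAB, hematoxylin counterstain).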

HCT-15 [14] = experiment: Induction of apoptosis in human HCT15 cells assessed as increase in caspase-8 expression at 5 to 20 uM by Western blot analysis; type: functional, cell-based; procedure, shortened: as §3
HCT-15 [15] = experiment: Cell cycle arrest in human HCT15 cells assessed as accumulation at S phase at 10 uM after 12 hrs using propidium-iodide staining by flow-cytometry (reference value: 34.7 %); type: functional
HCT-15 [16] = experiment: Cytotoxicity against human HCT15 cells after 3 days; type: functional, cell-based; conditions: HCT-15, 72 h; procedure, shortened: as §4
HCT-15 [17] = experiment: Induction of apoptosis in human HCT15 cells assessed as increase in caspase-9 expression at 5 to 20 uM by Western blot analysis; type: functional, cell-based; procedure, shortened: as §3
HCT-15 [18] = experiment: Induction of apoptosis in human HCT15 cells assessed as suppression of procaspase-8 expression at 5 to 20 uM after 12 to 24 hrs by Western blot analysis; type: functional, cell-based; procedure, shortened: as §3
HCT-15 [19] = experiment: Cell cycle arrest in human HCT15 cells assessed as accumulation at sub-G1 phase at 20 uM after 24 hrs using propidium-iodide staining by flow-cytometry (reference value: 6.5 %); type: functional
HCT-15 [20] = experiment: Cytotoxicity against human HCT15 cells assessed as morphological changes with distinct rounded shapes and detachment at 5 to 20 uM by phase-contrast microscopy; type: functional, cell-based; conditions: TDE = time-dependent effect; procedure, shortened: as §2
HCT-15 [21] = experiment: Cell cycle arrest in human HCT15 cells assessed as accumulation at G2/M phase at 5 uM after 12 hrs using propidium-iodide staining by flow-cytometry (reference value: 15.7 %); type: functional
HCT-15 [22] = experiment: Cell cycle arrest at […] phase in human HCT15 cells assessed as CDK4 down regulation at 5 to 20 uM after 12 to 24 hrs by Western blot analysis; type: functional, cell-based; procedure, shortened: as §1
HCT-15 [23] = experiment: Cell cycle arrest in human HCT15 cells assessed as accumulation at S phase at 10 uM after 24 hrs using propidium-iodide staining by flow-cytometry (reference value: 34.1 %); type: functional
HCT-15 [24] = experiment: Cell cycle arrest in human HCT15 cells assessed as change in PCNA level at 5 to 20 uM after 12 to 24 hrs by Western blot analysis
HCT-15 [25] = experiment: Cell cycle arrest in human HCT15 cells assessed as accumulation at G0/G1 phase at 20 uM after 12 hrs using propidium-iodide staining by flow-cytometry (reference value: 44.4 %); type: functional
HCT-15 [26] = experiment: Induction of apoptosis in human HCT15 cells assessed as suppression of procaspase-3 expression at 5 to 20 uM after 12 to 24 hrs by Western blot analysis; type: functional, cell-based; procedure, shortened: as §3
[27] = Growth inhibition of human […] cells; type: cell-based; procedure, shortened: as §4
HCT-15 [28] = experiment: Induction of apoptosis in human HCT15 cells assessed as suppression of procaspase-9 expression at 5 to 20 uM after 12 to 24 hrs by Western blot analysis; type: functional, cell-based; procedure, shortened: as §3

## C[C@H]1CC[C@@]2(OC1)O[C@H]1C[C@H]3[C@@H]4CC[C@@H]5C[C@@H](O[C@@H]6O[C@H](CO)[C@H](O)[C@H](O)[C@H]6O[C@@H]6O[C@H](CO)[C@@H](O)[C@H](O)[C@H]6O)CC[C@]5(C)[C@H]4CC[C@]3(C)[C@H]1[C@@H]2C [TIMOSAPONIN AIII]
HCT-15 [1]
  Activity: Active
HCT-15 [2]
  Activity: Dose-dependent effect
HCT-15 [3]
  Activity: Active
HCT-15 [4]
  Activity: Active
HCT-15 [5]
  Activity: Active
SW-620
  IC50: 11.1 µM
HCT-15 [6]
  Activity: Active
HCT-15 [7]
  Activity: Active
HCT-15 [8]
  Activity: Active
HCT-15 [9]
  Activity: 47.9%
HCT-15 [10]
  Activity: 17%
HCT-15 [11]
  Activity: 4.2%
HCT-15 [12]
  Activity: 52.2%
HCT-15 [13]
  TGI: Active
HCT-15 [14]
  Activity: Active
HCT-15 [15]
  Activity: 18.4%
HCT-15 [16]
  IC50: 6.1 µM
HCT-15 [17]
  Activity: Active
HCT-15 [18]
  Activity: Active
HCT-15 [19]
  Activity: 39.7%
HCT-15 [20]
  Activity: tde
HCT-15 [21]
  Activity: 20.5%
HCT-15 [22]
  Activity: Active
HCT-15 [23]
  Activity: 15.3%
HCT-15 [24]
  Activity: inactive
HCT-15 [25]
  Activity: 12.2%
HCT-15 [26]
  Activity: Active
[27]
  IC50: > 50 µM
HCT-15 [28]
  Activity: Active
